Measured values published in ChEMBL document CHEMBL4431351, “1,2-Benzisoselenazol-3(2H)-one Derivatives As a New Class of Bacterial Urease Inhibitors” (J Med Chem, 2016).
Calls of active or inactive are those of the source. The rule behind the calls is not given here.

Assays:
[1] = molecular target: T1, Urease subunit alpha/Urease subunit beta (Helicobacter pylori (strain ATCC 700392 / 26695) (Campylobacterpylori), UniProt P69996+P14916); assay: Inhibition of urease in Helicobacter pylori J99 in Brucella broth using urea as substrate preincubated for 2 hrs followed by substrate addition measured after 2 hrs by Berthelot assay; type: protein-complex assay
T1 sequence (P69996 whole entry): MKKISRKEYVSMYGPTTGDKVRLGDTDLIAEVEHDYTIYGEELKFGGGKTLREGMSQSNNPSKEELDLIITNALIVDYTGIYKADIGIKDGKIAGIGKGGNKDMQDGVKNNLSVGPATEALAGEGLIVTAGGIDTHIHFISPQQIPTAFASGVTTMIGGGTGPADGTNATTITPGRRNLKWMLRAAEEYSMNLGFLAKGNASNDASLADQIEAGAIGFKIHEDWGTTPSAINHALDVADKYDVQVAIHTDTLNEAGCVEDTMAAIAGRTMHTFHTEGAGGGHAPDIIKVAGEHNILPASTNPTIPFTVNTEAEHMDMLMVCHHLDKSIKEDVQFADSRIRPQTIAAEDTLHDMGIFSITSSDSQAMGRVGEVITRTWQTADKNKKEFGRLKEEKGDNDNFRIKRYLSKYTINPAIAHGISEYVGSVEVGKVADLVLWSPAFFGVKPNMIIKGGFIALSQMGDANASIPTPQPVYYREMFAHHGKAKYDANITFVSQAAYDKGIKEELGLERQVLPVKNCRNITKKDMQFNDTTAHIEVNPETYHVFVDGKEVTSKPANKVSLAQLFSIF
T1 sequence (P14916 whole entry): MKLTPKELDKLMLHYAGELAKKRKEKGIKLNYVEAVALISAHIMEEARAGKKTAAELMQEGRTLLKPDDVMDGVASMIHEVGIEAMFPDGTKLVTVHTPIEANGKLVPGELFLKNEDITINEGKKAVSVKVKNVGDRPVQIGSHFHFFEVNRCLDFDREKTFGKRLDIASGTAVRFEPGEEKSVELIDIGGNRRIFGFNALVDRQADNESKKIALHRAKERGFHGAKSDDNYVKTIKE
Outline: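 Unwashed H. pylori J99 cells from 48 h Brucella broth culture (5% FBS, 1% IsoVitalex), resuspended in 10 mM PBS pH 7.2, about 1×10⁷ cfu/mL. Cells preincubated 2 h with inhibitor before 5 mM urea was added. Timed aliquots assayed by Berthelot method; three repeats.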

[2] = molecular target: T1, Urease subunit alpha/Urease subunit beta; assay: Inhibition of urease in Helicobacter pylori J99 in Brucella broth using urea as substrate after 2 hrs by Berthelot assay; type: protein-complex assay
Outline: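 H. pylori J99 passaged on blood Columbia agar, microaerophilic, 37°C. Then grown 48 h in Brucella broth with 5% FBS and 1% IsoVitalex, spun once and resuspended in 10 mM PBS pH 7.2 without washing. About 1×10⁷ cfu/mL added to PBS with 5 mM urea and inhibitor. Berthelot ammonia read-out, triplicate.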

[3] = Steady state inhibition of Sporosarcina pasteurii CCM 2056 urease using urea as substrate assessed as inhibition constant for final enzyme conformation-inhibitor complex by measuring ammonia levels after 120 mins by phenol-hypochlorite method
Outline: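 S. pasteurii urease (113.5 pM final) added to stirred mixtures with 25 mM urea and varied inhibitor (water or DMF), 3 mM phosphate pH 7.5, 37°C. Ammonia sampled over 120 min by phenol-hypochlorite. Progress curves fitted to integrated slow-binding equation. Ki and Ki* derived using Km and Vmax of uninhibited enzyme.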

Sporosarcina pasteurii [4] = assay: Competitive inhibition of Sporosarcina pasteurii CCM 2056 urease using urea as substrate assessed as ammonia levels after 120 mins by Lineweaver-Burk plot analysis
Outline: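 Purified native S. pasteurii urease (113.5 pM final) preincubated with rising inhibitor levels in 3 mM phosphate buffer pH 7.5, 37°C, until equilibrium; urea 1–60 mM then added. Initial rates measured by phenol-hypochlorite ammonia read-out; mode and constants from Lineweaver-Burk plots using at least 5 inhibitor concentrations.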

[5] = molecular target: T1, Urease subunit alpha/Urease subunit beta; assay: Inhibition of recombinant Helicobacter pylori urease expressed in Escherichia coli rosetta DE3 using urea as substrate assessed as transformed cell urea splitting activity after 2 hrs by Berthelot assay
Outline: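 E. coli Rosetta pGEM::ureOP cells grown in LB with ampicillin at 37°C, induced with 0.75 mM IPTG and 0.75 mM Ni²⁺ for 24 h at 22°C, then washed thrice in PBS. Cells (1×10⁹ cfu/mL final) start the reaction in 10 mM PBS with 5 mM urea and inhibitor. Timed aliquots read by Berthelot; triplicate.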

Sporosarcina pasteurii [6] = assay: Reversible inhibition of Sporosarcina pasteurii CCM 2056 urease using urea as substrate assessed as ammonia levels after 120 mins by fast dilution assay
[7] = molecular target: T1, Urease subunit alpha/Urease subunit beta; assay: Inhibition of recombinant Helicobacter pylori urease expressed in Escherichia coli rosetta DE3 using urea as substrate assessed as transformed cell urea splitting activity preincubated for 2 hrs followed by substrate addition measured after 2 hrs by Berthelot assay
Outline: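 Induced, PBS-washed E. coli Rosetta pGEM::ureOP cells (1×10⁹ cfu/mL) held 2 h with inhibitor in 10 mM PBS. Urea then added to 5 mM. Ammonia in timed aliquots measured by Berthelot assay against an inhibitor-free reference. DMF effect checked. Three repeats.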

For `O=C(Oc1ccccc1)c1ccccc1[Se][Se]c1ccccc1C(=O)Oc1ccccc1`, the IC50 [1] was “Not Active”, the IC50 [2] was “Not Active” and the Ki [3] was 528 nM. The “competitive inhibition (qualitative call)” value (Sporosarcina pasteurii [4]) was “Active”, the IC50 [5] was “Not Active” and the “reversible inhibition (qualitative)” value (Sporosarcina pasteurii [6]) was “Active”. For the same compound, the IC50 [7] was “Not Active”.
